Results reported in ChEMBL document CHEMBL1121845, “Synthesis and antitumor activity of cysteinyl-3,4-dihydroxyphenylalanines and related compounds” (1981).

What was measured:
Don [1] = experiment: Growth inhibition of Don-6 cell lines at 1.0 mM concentration; type: functional; details: Cricetulus griseus
How it was run: (§1)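 YT-nu (human neuroblastoma) or Don-6 (Chinese hamster fibroblast) cells in McCoy's 5A with 15% FCS, attached 24 h. Washed, then exposed 1 h at 37 °C to drug at 1 or 0.1 mM in Hanks' BSS. Grown 48 h more in medium, trypsinized and Coulter-counted. % growth inhibition relative to parallel drug-free controls.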

[2] = test system: YT-nu neuroblastoma (Homo sapiens); experiment: Compound was tested for growth inhibition of YT-nu cell lines at 0.1 mM concentration
YT-NU [3] = experiment: Growth inhibition of YT-nu cell lines at 1.0 mM concentration; type: functional; details: Homo sapiens; how it was run: as §1
[4] = test system: Don-6 fibroblast (Cricetulus griseus); experiment: Compound was tested for growth inhibition of Don-6 cell lines at 0.1 mM concentration
Mus musculus [5] = experiment: Compound was tested for antitumor activity against the B-16 melanoma in mice at dose of 400(mg/kg)/day intraperitoneally per day; type: functional
How it was run: (§2)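 B-16 melanoma: young C57BL/6 × DBA/2 F1 male mice, about 20 g, 10 per group, inoculated ip with 5 × 10^6 melanoma cells on day 0. Drug given in 0.9% NaCl ip once daily for 12 days starting day 1. Read-out is %T/C = median survival time of treated/control × 100; weight change averaged between days 1 and 5.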

Don [6] = experiment: Compound was tested for growth inhibition of Don-6 cell lines at 0.1 mM concentration; type: functional; details: Cricetulus griseus; how it was run: as §1
Mus musculus [7] = experiment: Compound was tested for antitumor activity against the B-16 melanoma in mice at dose of 800(mg/kg)/day intraperitoneally per day; type: functional; how it was run: as §2
Mus musculus [8] = experiment: Compound was tested for antitumor activity against the L1210 leukemia in mice at dose of 800(mg/kg)/day intraperitoneally per day; type: functional
How it was run: as §2, with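 “L1210 leukemia: young” for “B-16 melanoma: young”, “with 1” for “with 5”, “10^6 leukemia” for “10^6 melanoma”, “for 7” for “for 12”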

YT-NU [9] = experiment: Compound was tested for growth inhibition of YT-nu cell lines at 0.1 mM concentration; type: functional; details: Homo sapiens; how it was run: as §1
Mus musculus [10] = experiment: Compound was tested for antitumor activity against the L1210 leukemia in mice at dose of 400(mg/kg)/day intraperitoneally per day; type: functional
How it was run: as §2, with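 “L1210 leukemia: young” for “B-16 melanoma: young”, “with 1” for “with 5”, “10^6 leukemia” for “10^6 melanoma”, “for 7” for “for 12”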

Mus musculus [11] = experiment: Compound was tested for antitumor activity against the L1210 leukemia in mice at dose of 100(mg/kg)/day intraperitoneally per day; type: functional
How it was run: (§3)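 Male C57BL/6 × DBA/2 F1 mice, about 20 g, 10 per group, inoculated ip with 1 × 10^6 L1210 cells on day 0. From day 1, drug in 0.9% NaCl given ip once daily for 7 days. Weight change recorded between days 1 and 5. Activity expressed as %T/C = median survival time of treated over control × 100.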

Mus musculus [12] = experiment: Compound was tested for antitumor activity against the L1210 leukemia in mice at dose of 150(mg/kg)/day intraperitoneally per day; type: functional; how it was run: as §3
Mus musculus [13] = experiment: Compound was tested for antitumor activity against the L1210 leukemia in mice at dose of 1000 mg/kg/day intraperitoneally per day; type: functional; details: route intraperitoneal
Mus musculus [14] = experiment: Compound was tested for antitumor activity against the L1210 leukemia in mice at dose of 500(mg/kg)/day intraperitoneally per day; type: functional
How it was run: as §2, with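 “L1210 leukemia: young” for “B-16 melanoma: young”, “with 1” for “with 5”, “10^6 leukemia” for “10^6 melanoma”, “for 7” for “for 12”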

Mus musculus [15] = experiment: Compound was tested for antitumor activity against the L1210 leukemia in mice at dose of 500 mg/kg intraperitoneally per day; type: functional; details: route intraperitoneal
How it was run: as §2, with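 “L1210 leukemia: young” for “B-16 melanoma: young”, “with 1” for “with 5”, “10^6 leukemia” for “10^6 melanoma”, “for 7” for “for 12”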

Mus musculus [16] = experiment: Compound was tested for antitumor activity against the B-16 melanoma in mice at dose of 1000 mg/kg/day intraperitoneally per day; type: functional; details: route intraperitoneal
Mus musculus [17] = experiment: Compound was tested for antitumor activity against the B-16 melanoma in mice at dose of 500(mg/kg)/day intraperitoneally per day; type: functional; how it was run: as §2
Mus musculus [18] = experiment: Compound was tested for antitumor activity against the L1210 leukemia in mice at dose of 250 mg/kg intraperitoneally per day; type: functional; details: route intraperitoneal
How it was run: as §2, with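 “L1210 leukemia: young” for “B-16 melanoma: young”, “with 1” for “with 5”, “10^6 leukemia” for “10^6 melanoma”, “for 7” for “for 12”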

Mus musculus [19] = experiment: Compound was tested for antitumor activity against the B-16 melanoma in mice at dose of 100(mg/kg)/day intraperitoneally per day; type: functional; how it was run: as §2
Mus musculus [20] = experiment: Compound was tested for antitumor activity against the B-16 melanoma in mice at dose of 300(mg/kg)/day intraperitoneally per day; type: functional; how it was run: as §2
Mus musculus [21] = experiment: Compound was tested for antitumor activity against the L1210 leukemia in mice at dose of 300(mg/kg)/day intraperitoneally per day; type: functional
How it was run: as §2, with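 “L1210 leukemia: young” for “B-16 melanoma: young”, “with 1” for “with 5”, “10^6 leukemia” for “10^6 melanoma”, “for 7” for “for 12”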

Compound `Cc1ccc(O)c(O)c1` has an inhibition at 1000 µM (Don [1]) of 76%, an inhibition at 100 µM [2] of 48% and an inhibition at 1000 µM (YT-NU [3]) of 93%. The inhibition at 100 µM [4] was 33%.

For `Cc1cc(O)c(O)c(SCC(N)C(=O)O)c1` (centres undefined), the T/C (Mus musculus [5]) was 100%, the Weight change (Mus musculus [5]) was 0.7 g and the inhibition at 100 µM (Don [6]) was 25%. The T/C (Mus musculus [7]) was 126%, the Weight change (Mus musculus [7]) was -0.4 g and the T/C (Mus musculus [8]) was 143%. For the same compound, the Weight change (Mus musculus [8]) was 0.5 g, the inhibition at 1000 µM (Don [1]) was 82% and the inhibition at 100 µM (YT-NU [9]) was 44%. The inhibition at 1000 µM (YT-NU [3]) was 84%, the T/C (Mus musculus [10]) was 143% and the Weight change (Mus musculus [10]) was 1.6 g.

`NC(CSc1c(CC(N)C(=O)O)ccc(O)c1O)C(=O)O` (centres undefined) was tested, and the inhibition at 1000 µM (Don [1]) was 0% and the inhibition at 1000 µM (YT-NU [3]) was 35%.

With `NC(CSc1ccccc1O)C(=O)O` (centres undefined) the inhibition at 1000 µM (Don [1]) was 5% and the inhibition at 1000 µM (YT-NU [3]) was 51%.

`Cl.Cl.NCCSc1cc(CCN)cc(O)c1O` showed an inhibition at 1000 µM (Don [1]) of 83%, a T/C (Mus musculus [11]) of 100% and a Weight change (Mus musculus [11]) of 1.1 g. The T/C (Mus musculus [12]) was 88%, the Weight change (Mus musculus [12]) was -2.1 g and the inhibition at 100 µM [2] was 48%. For the same compound, the inhibition at 1000 µM (YT-NU [3]) was 65% and the inhibition at 100 µM [4] was 73%.

In the case of `NC(CSc1cccc(O)c1O)C(=O)O` (centres undefined), the inhibition at 1000 µM (Don [1]) is reported as 32% and the inhibition at 1000 µM (YT-NU [3]) is reported as 20%.

In the case of `NC(CSc1cc(CC(N)C(=O)O)c(SCC(N)C(=O)O)c(O)c1O)C(=O)O` (centres undefined), the inhibition at 1000 µM (Don [1]) is reported as 44% and the inhibition at 1000 µM (YT-NU [3]) is reported as 56%.

`NC(CSc1cc(O)c(O)cc1CC(N)C(=O)O)C(=O)O` (centres undefined) was tested, and the inhibition at 1000 µM (Don [1]) was 41% and the inhibition at 1000 µM (YT-NU [3]) was 61%.

Work on `NC(CSc1cc(CC(N)C(=O)O)cc(O)c1O)C(=O)O` (centres undefined) yielded a T/C (Mus musculus [13]) of 150%, a Weight change (Mus musculus [13]) of 1.7 g and an inhibition at 1000 µM (Don [1]) of 11%. For the same compound, the T/C (Mus musculus [14]) was 131%, the Weight change (Mus musculus [15]) was 1.7 g and the T/C (Mus musculus [16]) was 127%. It also gave a Weight change (Mus musculus [16]) of 2.1 g, a T/C (Mus musculus [17]) of 108% and a Weight change (Mus musculus [17]) of 2.6 g. For the same compound, the inhibition at 1000 µM (YT-NU [3]) was 59%.

`NC(CSc1cc(CC(N)C(=O)O)ccc1O)C(=O)O` (centres undefined) showed an inhibition at 1000 µM (Don [1]) of 5% and an inhibition at 1000 µM (YT-NU [3]) of 7%.

`NCCc1ccc(O)c(O)c1` [DOPAMINE] was tested, and the inhibition at 1000 µM (Don [1]) was 30% and the inhibition at 1000 µM (YT-NU [3]) was 40%.

`N[C@@H](Cc1ccc(O)c(O)c1)C(=O)O` [LEVODOPA] was tested, and the inhibition at 1000 µM (Don [1]) was 6% and the inhibition at 1000 µM (YT-NU [3]) was 24%.

With `NC(CSc1ccc(SCC(N)C(=O)O)c(O)c1O)C(=O)O` (centres undefined) the inhibition at 1000 µM (Don [1]) was 30% and the inhibition at 1000 µM (YT-NU [3]) was 40%.

`NC(CSc1nc(CC(N)C(=O)O)c[nH]1)C(=O)O` (centres undefined) was tested, and the inhibition at 1000 µM (Don [1]) was 0% and the inhibition at 1000 µM (YT-NU [3]) was 7%.

`NC(CSc1ccc(O)cc1)C(=O)O` (centres undefined) showed an inhibition at 1000 µM (Don [1]) of 5%, a T/C (Mus musculus [18]) of 100% and a Weight change (Mus musculus [18]) of 3 g. It also gave an inhibition at 1000 µM (YT-NU [3]) of 36%.

With `NC(CSc1ccc(O)c(O)c1)C(=O)O` (centres undefined) the inhibition at 100 µM (Don [6]) was 69%, the T/C (Mus musculus [19]) was 109% and the Weight change (Mus musculus [19]) was 1.8 g. It also gave an inhibition at 1000 µM (Don [1]) of 81%, a T/C (Mus musculus [14]) of 150% and a Weight change (Mus musculus [14]) of -1 g. The inhibition at 100 µM (YT-NU [9]) was 71%, the T/C (Mus musculus [11]) was 113% and the Weight change (Mus musculus [11]) was 1.4 g. The T/C (Mus musculus [20]) was 114%, the Weight change (Mus musculus [20]) was -1.3 g and the T/C (Mus musculus [17]) was 95%. The Weight change (Mus musculus [17]) was -1.5 g, the inhibition at 1000 µM (YT-NU [3]) was 76% and the T/C (Mus musculus [21]) was 138%. For the same compound, the Weight change (Mus musculus [21]) was 0.5 g.
